Rows were chosen to be rich in hits. Some 1.7% of all compounds tested hit in one or more screens of this group.
Scp1 inh: Scp-1 (human) phosphatase inhibition; Q9GZU7; inhibition, % at 20 µM; 340,000 compounds, 0.88% hits; Recombinant Scp1, phosphopeptide, malachite green phosphate absorbance;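 active = inhibition above about 50% at 20 µM, limit read from the data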
Target sequence (Q9GZU7 76-261 limits assumed): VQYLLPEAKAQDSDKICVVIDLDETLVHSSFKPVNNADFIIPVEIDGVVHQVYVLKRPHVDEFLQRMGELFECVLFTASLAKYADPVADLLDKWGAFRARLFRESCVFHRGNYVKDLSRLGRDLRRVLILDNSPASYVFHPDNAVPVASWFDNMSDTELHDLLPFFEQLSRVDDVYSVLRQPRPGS
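Incubation: 45 min enzyme reaction at room temperature / System: truncated SCP-1 phosphatase (76-261aa) / Reagent: Phospho 17-mer peptide substrate / Buffer or medium: Acidic Tris acetate buffer with magnesium and detergent / Signal: absorbance at 630 nm / Doses: one concentration, 20 µM, with 1.0% DMSO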
STEP inh: inhibitors of human striatal-enriched phosphatase STEP; inhibition, % at 20 µM; 360,000 compounds, 0.25% hits; recombinant STEP, OMFP fluorogenic substrate, fluorescence;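 active = inhibition at 20 µM, scaled per plate between control wells, above about 37%, limit read from the data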
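System: STEP phosphatase, cell-free reaction; Buffer or medium: Bis-Tris pH 6.0 buffer with DTT, detergent; Incubation: 20 min at room temperature, dark; Measured by: fluorescence, 480/540 nm.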
LMPTP inh: blocks human LMPTP phosphatase; AID 651560; inhibition, % at 20 µM; 360,000 compounds, 0.22% hits; P24666; recombinant LMPTP-A, OMFP fluorogenic substrate, fluorescence intensity;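 active = compounds that cut the enzyme signal by at least half of the control window in the single-dose screen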
Target sequence (P24666 whole entry, looked up): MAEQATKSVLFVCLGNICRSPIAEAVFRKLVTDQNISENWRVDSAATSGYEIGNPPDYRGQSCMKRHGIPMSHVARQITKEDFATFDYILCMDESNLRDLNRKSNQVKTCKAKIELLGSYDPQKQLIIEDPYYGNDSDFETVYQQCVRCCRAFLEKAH
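Test system: LMPTP-A, protein tyrosine phosphatase of low molecular weight; Input: 0.625 nM enzyme; Incubation: 50 min dark incubation at room temperature; Signal: endpoint fluorescence intensity from OMFP dephosphorylation; Read-out basis: % inhibition versus control wells.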
DNMT1 inh: DNMT1 (human) enzyme inhibition | DNMT1 molecular beacon, Hinp1I cleavage, fluorescence | inhibition (reported as % activation of signal), % at 10 µM | P26358 | 360,000 compounds, 0.83% hits; in the data active = inhibition above about 50%
SUMO1-SIM PPI: alters human SUMO1 binding to SIM partners; SUMO1 binding to a labelled peptide, TR-FRET, 1 h; 360,000 compounds, 0.33% hits; inhibition, % at 20 µM; P63165; in the data active = inhibition above about 37%
Target sequence (P63165 whole entry, looked up): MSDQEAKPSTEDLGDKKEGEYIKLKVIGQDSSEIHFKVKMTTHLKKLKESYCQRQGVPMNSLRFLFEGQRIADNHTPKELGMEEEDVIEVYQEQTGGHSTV
DNMT1 interf DR: shows spectral interference in the DNMT1 beacon assay; AID 602382; 200 tested, under 10 active; IC50, µM; shares compounds with DNMT1 inh; molecular beacon fluorescence, spectral interference counter-screen; call rule not given here
DNMT1 inh conf: confirmation of human DNMT1 inhibitors | AID 602385 | 2,300 compounds, 8% hits | DNMT1 molecular beacon HinP1I cleavage, fluorescence | inhibition, % at 10 µM | shares compounds with DNMT1 inh;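 active = average inhibition of at least 30% in the single-concentration confirmation test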
DNMT1 interf: shows spectral interference in the DNMT1 beacon assay; AID 602387; shares compounds with DNMT1 inh; activation (fluorescence interference), % at 10 µM; DNMT1 molecular beacon spectral interference counterscreen, fluorescence 485/520; 2,300 compounds, 1% hits;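 active = activation of at least 30% at 10 µM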;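 note: DNMT1 catalytic domain with a HinP1I cleavage step and a FAM/dabcyl DNA beacon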
Each line names hits and unclear results; the compound was inactive in the other large screens (follow-up assays come after a bar, where shown); ! = repeats disagree.

O=C(Nc1ccccc1C(F)(F)F)c1cc2ccccc2o1	none
CCN(CC)c1ccc(/C=N/NC(=O)c2ccc([N+](=O)[O-])cc2)cc1	none
COc1ccc(CCn2c(-c3ccc(F)cc3)nc3c(c(=O)c4ccccc4n3C)c2=O)cc1OC	none
Cc1cccc(NC(=O)CSc2ccc(-c3ccco3)nn2)c1	none
O=C(O)C1C=CCC(C(=O)O)C1 (configuration not stated)	DNMT1 inh 97.9 (no result: Scp1 inh) | DNMT1 inh conf inactive | DNMT1 interf inactive
Cc1ccc(/C=N/NC(=O)c2cc3c(ccc4ccccc43)o2)cc1[N+](=O)[O-]	DNMT1 inh 80.3 | DNMT1 inh conf inactive | DNMT1 interf inactive
Cc1ccccc1-c1cccc([C@@H]2C[C@H]3[C@H](CON3C)CN2C(=O)CCc2ccccc2)c1	DNMT1 inh 77.5 | DNMT1 inh conf inactive | DNMT1 interf inactive
C=CCn1c(COc2cccc(C)c2)nnc1SCC(=O)c1c(N)n(C)c(=O)n(C)c1=O	none
CCC(C)[C@H]1CNC(=O)C(=O)N1CC(C)(C)C (some centres not stated)	none (no result: Scp1 inh, STEP inh, DNMT1 inh)
O=C(O)[C@H](Cc1ccccc1)NC(=O)N1CCN(c2ccc(F)cc2)CC1	none
CC(=O)c1cccc(OCC(=O)N(C)CC(=O)NCc2ccco2)c1	Scp1 inh 81, DNMT1 inh 96 | DNMT1 interf DR inactive | DNMT1 inh conf 52 | DNMT1 interf inactive
CCc1nc2c(OCc3c(C)noc3C)cccn2c1N(C)C(=O)c1ccccc1F	none (no result: Scp1 inh)
CCC(=O)Nc1ccc2c(c1)OC[C@@H](C)N(Cc1cccc(F)c1)C[C@@H](C)[C@@H](OC)CN(C)C2=O	none (no result: Scp1 inh, STEP inh, DNMT1 inh)
CN(C)C(CNC(=O)C1CCN(S(=O)(=O)c2ccccc2)CC1)c1ccccc1 (configuration not stated)	DNMT1 inh 88 | DNMT1 inh conf inactive | DNMT1 interf inactive
O=c1nc2c(O)cccn2c2c1c(=O)[nH]c1ccccc12	Scp1 inh 54.8, STEP inh 56.9, LMPTP inh 65.2, DNMT1 inh 105.1 | DNMT1 inh conf inactive | DNMT1 interf inactive
CCCNC(=O)c1ccc2c(=O)n(Cc3ccco3)c(=S)[nH]c2c1	none
CCOC(=O)/C=c1\s/c(=C\c2ccc(C#N)cc2)c(=O)n1CC(=O)NCc1ccco1	DNMT1 inh 50.4 | DNMT1 inh conf inactive | DNMT1 interf inactive
C=CCC[C@H](Cc1ccc(F)cc1)C(=O)OC[C@H](Cc1c[nH]c2ccccc12)NC(=O)[C@@H](CC=C)CC(=O)N[C@@H](CO)Cc1ccccc1	DNMT1 inh 69 | DNMT1 inh conf inactive | DNMT1 interf inactive
COc1ccc(C2CCc3cc(OC)c(OC)cc3C2NC=O)cc1OC (configuration not stated)	none (no result: Scp1 inh)
CN(CCC#N)C(=O)COC(=O)c1c2c(nc3ccccc13)/C(=C/c1ccco1)CC2	Scp1 inh 77.7, LMPTP inh 58.9, DNMT1 inh 100.0 | DNMT1 inh conf inactive | DNMT1 interf inactive
O=S(=O)(NC1CCCCC1Nc1ccc(Cl)cc1)c1ccccc1 (configuration not stated)	DNMT1 inh 73 | DNMT1 inh conf inactive | DNMT1 interf inactive
O=C(C1=C(O)C(=O)N(c2nc3ccc(Cl)cc3s2)C1c1ccco1)c1ccco1 (configuration not stated)	Scp1 inh 64.1, LMPTP inh 60.2, DNMT1 inh 90.3, SUMO1-SIM PPI 39.5 | DNMT1 inh conf inactive | DNMT1 interf inactive
COc1cc(/C=C2/C(C)=C(C#N)c3nc(N)c(C#N)c(C)c32)ccc1OCC(=O)O	none (no result: STEP inh, LMPTP inh, DNMT1 inh, SUMO1-SIM PPI)
COc1ccc(Cl)cc1S(=O)(=O)N1CCC(C(=O)NCC2CCCO2)CC1 (configuration not stated)	none
CCOc1ccc2oc(C(=O)Nc3nccs3)c(C)c2c1	DNMT1 inh 68 | DNMT1 inh conf inactive | DNMT1 interf inactive
O=P(CCO)(c1ccccc1)c1ccccc1	none
O=C(Cc1cn2ccsc2n1)Nc1nc2c(s1)CN(Cc1ccccc1)CC2	LMPTP inh 61, DNMT1 inh 56 | DNMT1 inh conf inactive | DNMT1 interf inactive
CS(=O)(=O)c1ccc(C(=O)NNC(=O)c2ccccc2-n2cccc2)cc1	none
Cc1nc2ccccc2c(=O)n1/N=C/c1ccccc1O	none
CCOC(=O)c1c(C)[nH]c(C(=O)OCC(=O)N2CCc3ccccc32)c1C	DNMT1 inh 62 | DNMT1 inh conf inactive | DNMT1 interf inactive
Cc1ccc(C)c(N2N=C(C(=O)OCc3nnc(-c4ccccc4Br)o3)CCC2=O)c1	none (no result: Scp1 inh)
Cc1ccccc1NC(=O)c1cc(-c2ccco2)nc2ccccc12	Scp1 inh 84 | DNMT1 inh conf inactive | DNMT1 interf inactive
O=C1NC[C@H](CCCCN2CCN(CC3CCCCC3)C(=O)C2=O)N(CCC2CCCCC2)C1=O	none (no result: Scp1 inh, STEP inh, DNMT1 inh)
COc1cc(CC(=O)N2CCN(S(=O)(=O)c3ccc(C(C)C)cc3)CC2)cc(OC)c1OC	none (no result: Scp1 inh)
CCC1CCC(C(=O)NNC(=O)c2cc(-c3ccco3)[nH]n2)CC1 (configuration not stated)	DNMT1 inh 51 | DNMT1 inh conf inactive | DNMT1 interf inactive
O=C(c1ccc(Cl)cc1)C1CCN(C(=O)c2ccccc2)CC1	DNMT1 inh 89 | DNMT1 inh conf inactive | DNMT1 interf inactive
O=C(COc1ccccc1Cl)Nc1ccc(C(=O)O)cc1NC(=O)COc1ccccc1Cl	none
Cn1c(N)c(C(=O)COC(=O)/C=C/c2cccc(Cl)c2)c(=O)n(C)c1=O	DNMT1 inh 66.0 | DNMT1 inh conf inactive | DNMT1 interf inactive
O=C(N=Nc1c(O)[nH]c2ccc(Br)cc12)c1cc(-c2cccs2)nc2ccccc12	DNMT1 inh 65 | DNMT1 inh conf inactive | DNMT1 interf inactive
CCN1C(=O)N2C[C@H]3CON(C)[C@H]3C[C@H]2c2ccccc21	none (no result: Scp1 inh)
Cc1cccc(NC(=O)CSCC(=O)Nc2ccccc2N2CCCCC2)c1	DNMT1 inh 94 | DNMT1 inh conf inactive | DNMT1 interf inactive
Cc1ccc(C(=O)Nc2cccc(C(F)(F)F)c2)cc1NC(=O)c1ccno1	none
CCOC(=O)c1ccc2c(c1)[n+](CC)c(C)n2-c1ccccc1	none
COc1ccc(C(=O)NC2CC2)cc1OC1CCN(C(C)CSC)CC1 (configuration not stated)	none
CC1CCCCN1CCNC(=O)c1ccc2c(c1)N(Cc1cccc(Cl)c1)C(=O)c1ccccc1S2(=O)=O (configuration not stated)	DNMT1 inh 86 (no result: Scp1 inh) | DNMT1 inh conf inactive | DNMT1 interf inactive
CCOC(=O)/C=c1\s/c(=C\c2c(OC)ccc3ccccc23)c(=O)n1CC(=O)NCC1CCCO1 (configuration not stated)	none
COc1ccc(C(CNC(=O)COc2ccccc2C)N2CCCCC2)cc1 (configuration not stated)	none
COC(=O)C1CCN(C(=O)c2cc(-c3ccco3)nc3ccccc23)CC1	Scp1 inh 70, DNMT1 inh 86 | DNMT1 interf DR inactive | DNMT1 inh conf 50 | DNMT1 interf inactive
